Laboratory results as given in ChEMBL document CHEMBL4014306, “Pyrazolopyrimidines as Potent Stimulators for Transient Receptor Potential Canonical 3/6/7 Channels” (J Med Chem, 2017).
Activity calls are given as the source filed them. The calls are words filed in the database; no cut-off is given here.

What was measured:
Type in all cases: cell-based
[1] = molecular target: T1, Short transient receptor potential channel 3 (Rattus norvegicus) (UniProt Q9JMI9); assay: Agonist activity at TRPC3 in rat primary glomerular mesangial cells assessed as increase in intracellular calcium level at 1 uM by Fluo4-AM dye-based fluorescence assay
T1 sequence (whole entry): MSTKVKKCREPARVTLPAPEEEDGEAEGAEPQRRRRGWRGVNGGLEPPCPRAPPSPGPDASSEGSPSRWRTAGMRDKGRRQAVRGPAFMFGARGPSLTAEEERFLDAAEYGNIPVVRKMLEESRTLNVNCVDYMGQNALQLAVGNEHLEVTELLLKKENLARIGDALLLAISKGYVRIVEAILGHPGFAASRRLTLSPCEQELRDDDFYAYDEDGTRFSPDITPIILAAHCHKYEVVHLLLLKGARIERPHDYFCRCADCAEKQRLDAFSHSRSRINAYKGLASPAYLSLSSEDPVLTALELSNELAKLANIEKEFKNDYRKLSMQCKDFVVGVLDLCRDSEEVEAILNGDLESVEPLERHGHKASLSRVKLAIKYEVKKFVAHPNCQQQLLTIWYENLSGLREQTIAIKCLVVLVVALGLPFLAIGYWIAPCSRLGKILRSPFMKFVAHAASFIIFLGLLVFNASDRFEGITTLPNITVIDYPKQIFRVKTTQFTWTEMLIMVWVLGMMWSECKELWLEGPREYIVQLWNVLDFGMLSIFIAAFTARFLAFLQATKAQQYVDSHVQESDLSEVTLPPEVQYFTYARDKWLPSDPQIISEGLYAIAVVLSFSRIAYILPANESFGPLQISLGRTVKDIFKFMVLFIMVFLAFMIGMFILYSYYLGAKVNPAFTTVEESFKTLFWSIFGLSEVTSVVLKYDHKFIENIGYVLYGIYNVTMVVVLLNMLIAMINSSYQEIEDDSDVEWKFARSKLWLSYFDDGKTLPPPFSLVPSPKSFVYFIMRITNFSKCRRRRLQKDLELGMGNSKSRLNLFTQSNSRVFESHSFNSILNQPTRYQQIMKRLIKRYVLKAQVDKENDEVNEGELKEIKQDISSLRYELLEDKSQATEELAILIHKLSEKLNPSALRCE
Outline: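 Rat glomerular mesangial cells, isolated by graded sieving from male Sprague–Dawley rats, collagenase-digested, cultured in RPMI 1640 with 17% FBS. Grown overnight on coverslips, then loaded with 10 μM Fluo4-AM and 0.02% pluronic F-127 for 1 h at 37 °C in 1 mM Ca2+ saline, pH 7.4. Compound at 1 μM. Confocal imaging, ex 488/em 515 nm, read as F/F0. For the 2-APB condition, 30 μM 2-APB for 2 min beforehand and kept during compound application.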

[2] = molecular target: T2, Short transient receptor potential channel 6 (Mus musculus) (UniProt Q61143); assay: (§1) Agonist activity at mouse TRPC6 expressed in HEK293 cells co-expressing Gq11-PLCbeta fused M5 receptor assessed as induction of membrane potential depolarization measured for 2.5 mins by FLIPR assay
T2 sequence (whole entry): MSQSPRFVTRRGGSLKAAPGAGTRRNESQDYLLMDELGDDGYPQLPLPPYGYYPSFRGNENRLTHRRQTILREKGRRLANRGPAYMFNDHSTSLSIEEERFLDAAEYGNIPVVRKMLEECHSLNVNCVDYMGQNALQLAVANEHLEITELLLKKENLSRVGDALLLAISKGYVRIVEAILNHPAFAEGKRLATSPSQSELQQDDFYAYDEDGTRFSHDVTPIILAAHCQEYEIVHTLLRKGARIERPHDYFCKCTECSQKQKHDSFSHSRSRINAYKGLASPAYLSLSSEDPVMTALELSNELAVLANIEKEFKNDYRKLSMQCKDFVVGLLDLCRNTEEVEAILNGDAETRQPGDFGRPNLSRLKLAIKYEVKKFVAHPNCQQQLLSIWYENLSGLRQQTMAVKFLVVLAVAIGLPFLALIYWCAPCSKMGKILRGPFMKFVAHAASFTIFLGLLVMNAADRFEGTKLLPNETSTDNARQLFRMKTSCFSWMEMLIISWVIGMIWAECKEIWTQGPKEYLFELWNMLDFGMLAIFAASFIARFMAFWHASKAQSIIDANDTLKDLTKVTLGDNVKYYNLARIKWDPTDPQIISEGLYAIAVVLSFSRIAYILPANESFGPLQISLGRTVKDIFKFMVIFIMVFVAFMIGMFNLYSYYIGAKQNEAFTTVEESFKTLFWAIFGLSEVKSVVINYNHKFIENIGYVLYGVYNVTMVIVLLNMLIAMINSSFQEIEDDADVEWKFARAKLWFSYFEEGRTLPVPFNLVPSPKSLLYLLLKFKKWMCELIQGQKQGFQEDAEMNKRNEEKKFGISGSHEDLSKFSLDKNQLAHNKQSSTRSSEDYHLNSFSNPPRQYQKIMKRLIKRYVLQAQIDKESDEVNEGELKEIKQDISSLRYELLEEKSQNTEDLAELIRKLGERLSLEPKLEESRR
Outline: (§2)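 Mouse TRPC6/M5 stable HEK293 cells loaded with FLIPR membrane potential dye in extracellular solution containing 2 mM CaCl2, pH 7.4. Varying compound concentrations are applied, with 1 μM carbachol as reference, and read on a microplate reader at 32 °C. The increase in fluorescence (ΔF/F0) indicates depolarization. The concentration–response curve gives EC50, n = 6.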

[3] = molecular target: T3, Short transient receptor potential channel 6 (Mus musculus, UniProt Q61143); assay: as §1; outline: as §2
T3 sequence (Q61143 whole entry): T2 sequence (whole entry)

[4] = molecular target: T2, Short transient receptor potential channel 6 (Mus musculus); assay: (§3) Agonist activity at mouse TRPC6 expressed in HEK293 cells co-expressing Gq11-PLCbeta fused M5 receptor assessed as increase in intracellular calcium level by Fluo-4-AM dye-based fluorescence assay
Outline: (§4)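 Stable HEK293 line coexpressing mouse TRPC6 and M5 receptor, held under G418 and hygromycin B. Cells are loaded with Fluo4-AM or Fluo8-AM in 2 mM Ca2+ extracellular solution at pH 7.4 with 2 mM probenecid, and read at 32 °C as ΔF/F0.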

[5] = molecular target: T3, Short transient receptor potential channel 6; assay: as §3; outline: as §4
[6] = molecular target: T2, Short transient receptor potential channel 6 (Mus musculus); assay: Agonist activity at mouse TRPC6 expressed in HEK293 cells co-expressing Gq11-PLCbeta fused M5 receptor assessed as increase in intracellular calcium level measured for 2.5 mins by Fluo-8-AM dye-based fluorescence assay
[7] = molecular target: Transient receptor potential cation channel subfamily V member 1 (Homo sapiens) (UniProt Q8NER1); assay: Inhibition of human TRPV1 expressed in HEK293 cells assessed as decrease in capsaicin-evoked increase in intracellular calcium level at 22 uM preincubated for 2 mins followed by capsaicin addition measured for 2.5 mins by Fluo8-AM dye-based fluorescence assay relative to control
Transient receptor potential cation channel subfamily V member 1 (Homo sapiens), sequence (Q8NER1 whole entry): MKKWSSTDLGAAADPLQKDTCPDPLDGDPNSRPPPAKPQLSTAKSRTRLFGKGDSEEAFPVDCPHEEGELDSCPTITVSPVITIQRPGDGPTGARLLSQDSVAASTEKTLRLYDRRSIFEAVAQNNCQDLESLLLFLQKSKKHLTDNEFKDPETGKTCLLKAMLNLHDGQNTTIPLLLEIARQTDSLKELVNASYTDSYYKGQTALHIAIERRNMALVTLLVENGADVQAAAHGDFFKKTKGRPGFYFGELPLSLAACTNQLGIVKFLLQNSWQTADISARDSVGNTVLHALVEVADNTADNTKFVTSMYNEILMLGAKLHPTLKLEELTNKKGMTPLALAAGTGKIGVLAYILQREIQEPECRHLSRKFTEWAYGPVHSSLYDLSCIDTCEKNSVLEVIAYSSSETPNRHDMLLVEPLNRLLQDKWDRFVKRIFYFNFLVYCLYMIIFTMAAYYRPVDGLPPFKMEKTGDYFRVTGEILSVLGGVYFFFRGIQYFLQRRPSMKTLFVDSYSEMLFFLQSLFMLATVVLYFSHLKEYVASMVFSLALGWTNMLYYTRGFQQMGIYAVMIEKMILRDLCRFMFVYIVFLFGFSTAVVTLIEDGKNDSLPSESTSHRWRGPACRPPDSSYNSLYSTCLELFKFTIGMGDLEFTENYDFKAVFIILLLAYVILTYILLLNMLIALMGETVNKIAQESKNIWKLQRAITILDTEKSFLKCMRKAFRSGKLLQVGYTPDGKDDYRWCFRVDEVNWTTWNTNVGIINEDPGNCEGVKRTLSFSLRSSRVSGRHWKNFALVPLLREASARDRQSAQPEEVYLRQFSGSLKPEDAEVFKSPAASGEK
Outline: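 Same TRP panel as for the stimulation tests, with FMP dye for TRPC4 and M5 and Fluo8-AM for TRPA1, V1 and M8. Compound applied for 2 min before the channel agonist (TRPC4: 1 μM DAMGO). Inhibition of the agonist response measured on a FlexStation at 32 °C.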

`Cc1nn2c(O)cc(C3CCN(C(=O)OCc4ccccc4)CC3)nc2c1-c1ccc(F)cc1` was tested, and the Activity [1] was “Active”.
In the case of `CCOC(=O)N1CCC(c2cc(O)n3nc(C)c(-c4ccc(F)cc4)c3n2)CC1`, the Activity [2] is reported as “Dose-dependent effect”, the EC50 [3] is reported as 1.4 µM and the Activity [4] is reported as “Dose-dependent effect”. For the same compound, the EC50 [5] was 7.2 µM and the Activity [6] was “Dose-dependent effect”.
Work on `CCOC(=O)N1CCC(c2cc(O)n3nc(C)c(-c4ccc(C(F)(F)F)cc4)c3n2)CC1` yielded an inhibition [7] of under 20%.
